Bounds are passed on as bounds.

A short description of series [1]: Cmax in the CSF of male wistar rats. Format: ADME, organism-based, Cerebrospinal fluid. Particulars: rat. A digest of the protocol:
(§1)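 Male Wistar rats with jugular vein cannula, free access to food and water, given 30 mg/kg by oral gavage in 30% w/v β-cyclodextrin. Plasma, whole brain and CSF sampled over a time course (through 6–8 h); one animal per time point.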

A short description of series [2]: Cmax in the brain of male wistar rats. Format: ADME, organism-based. Particulars: rat. The method, boiled down:
as §1

Series [3] can be described thus: Cmax in the plasma of male wistar rats. Format: ADME, organism-based. As to conditions: rat. A digest of the protocol: as §1
Series [4] in a line: t1/2 in the CSF of male wistar rats. Format: ADME, organism-based, Cerebrospinal fluid. As to conditions: rat. The method, boiled down:
as §1

Series [5] is described as follows: t1/2 in the brain of male wistar rats. Format: ADME, organism-based. As to conditions: rat. A digest of the protocol:
as §1

Series [6] can be described thus: t1/2 in the plasma of male wistar rats. Format: ADME, organism-based. As to conditions: rat. The method, boiled down: as §1
Series [7] in a line: tmax in the CSF of male wistar rats. It counts as ADME, organism-based, Cerebrospinal fluid. As to conditions: rat. A digest of the protocol: as §1
A short description of series [8]: tmax in the brain of male wistar rats. It counts as ADME, organism-based. As to conditions: rat. The method, boiled down: as §1
The nature of series [9]: tmax in the plasma of male wistar rats. Format: ADME, organism-based. As to conditions: rat. The method, boiled down: as §1
A further series has as its system HMCB cell line. The series is described as follows: Inhibitory activity against calcium mobilization in NPY5 transfected human bowes melanoma cell line. Format: functional, cell-based. The method, boiled down:
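Ca2+ mobilization read-out in human Bowes melanoma (HMCB) cells transfected with NPY5.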
For orientation: Calcium assays in cells follow changes in intracellular calcium, usually with a dye or a luminescent sensor.

Series [10] addresses T1, Neuropeptide Y receptor type 1 (Homo sapiens, UniProt P25929).
T1 sequence (P25929 whole entry): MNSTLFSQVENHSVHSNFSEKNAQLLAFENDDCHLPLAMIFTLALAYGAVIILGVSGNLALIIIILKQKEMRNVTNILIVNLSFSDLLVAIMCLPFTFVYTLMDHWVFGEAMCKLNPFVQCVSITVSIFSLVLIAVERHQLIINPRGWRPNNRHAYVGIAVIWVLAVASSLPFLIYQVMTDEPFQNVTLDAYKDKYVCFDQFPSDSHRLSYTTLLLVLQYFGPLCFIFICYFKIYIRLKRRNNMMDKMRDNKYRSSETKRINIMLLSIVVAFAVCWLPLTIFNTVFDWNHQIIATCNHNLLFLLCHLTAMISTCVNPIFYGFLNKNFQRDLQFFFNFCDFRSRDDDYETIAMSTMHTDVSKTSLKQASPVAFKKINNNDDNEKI
The series is described as follows: Inhibitory activity against Neuropeptide Y receptor type 1. A digest of the protocol:
(§2)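 Cloned human chimeric NPY receptors, displacement of [125I]PYY radioligand.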

The target in series [11] is T2, Neuropeptide Y receptor type 2 (Homo sapiens, UniProt P49146).
T2 sequence (P49146 whole entry): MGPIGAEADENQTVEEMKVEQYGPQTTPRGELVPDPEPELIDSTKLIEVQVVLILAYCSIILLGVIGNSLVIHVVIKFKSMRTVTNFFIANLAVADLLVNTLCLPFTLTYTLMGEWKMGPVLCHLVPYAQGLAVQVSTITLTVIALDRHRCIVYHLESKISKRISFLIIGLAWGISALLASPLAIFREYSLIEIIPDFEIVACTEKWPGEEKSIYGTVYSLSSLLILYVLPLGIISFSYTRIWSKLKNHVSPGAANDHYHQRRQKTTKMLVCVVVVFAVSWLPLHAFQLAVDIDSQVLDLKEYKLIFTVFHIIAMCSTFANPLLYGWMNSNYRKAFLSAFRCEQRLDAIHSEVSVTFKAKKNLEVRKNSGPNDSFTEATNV
Kind of series: Inhibitory activity against Neuropeptide Y receptor type 2. The method, boiled down: as §2

The target of series [12] is T3, Neuropeptide Y receptor type 5 (Homo sapiens, UniProt Q15761).
T3 sequence (Q15761 whole entry): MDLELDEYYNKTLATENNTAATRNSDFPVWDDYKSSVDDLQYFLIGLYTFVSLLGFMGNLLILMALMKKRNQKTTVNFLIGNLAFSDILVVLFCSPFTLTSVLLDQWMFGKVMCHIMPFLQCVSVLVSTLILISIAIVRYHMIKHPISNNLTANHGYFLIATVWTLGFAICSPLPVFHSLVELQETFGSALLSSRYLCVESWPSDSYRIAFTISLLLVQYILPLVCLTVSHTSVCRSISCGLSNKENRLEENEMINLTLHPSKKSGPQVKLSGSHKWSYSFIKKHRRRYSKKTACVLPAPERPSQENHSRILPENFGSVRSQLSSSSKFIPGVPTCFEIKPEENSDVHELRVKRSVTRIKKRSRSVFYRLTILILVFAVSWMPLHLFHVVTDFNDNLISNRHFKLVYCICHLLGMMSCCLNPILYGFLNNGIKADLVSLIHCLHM
The series is described as follows: Binding affinity to the human Neuropeptide Y receptor type 5 was determined using [125I]- [PYY] as radioligand. The method, boiled down: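 Radioligand displacement binding on cloned human chimeric NPY5 receptors, with [125I]PYY as the labelled ligand.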

Series [13] addresses T4, Neuropeptide Y receptor type 5 (Rattus norvegicus, UniProt Q63634).
T4 sequence (Q63634 whole entry): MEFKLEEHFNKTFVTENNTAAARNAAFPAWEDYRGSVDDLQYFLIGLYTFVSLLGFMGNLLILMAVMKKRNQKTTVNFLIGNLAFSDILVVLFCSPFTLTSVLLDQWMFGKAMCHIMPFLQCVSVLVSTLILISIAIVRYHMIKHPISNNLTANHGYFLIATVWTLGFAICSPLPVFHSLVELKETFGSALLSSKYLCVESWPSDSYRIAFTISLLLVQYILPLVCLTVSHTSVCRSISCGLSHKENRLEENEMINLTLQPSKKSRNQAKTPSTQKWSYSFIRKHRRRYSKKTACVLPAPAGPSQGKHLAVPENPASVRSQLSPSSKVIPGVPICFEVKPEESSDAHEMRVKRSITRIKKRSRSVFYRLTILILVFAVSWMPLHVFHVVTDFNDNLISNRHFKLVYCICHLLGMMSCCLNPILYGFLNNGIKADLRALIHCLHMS
Kind of series: Binding affinity to the rat Neuropeptide Y receptor type 5 was determined using [125I]- [Leu31,Pro34]PYY as radioligand. A digest of the protocol: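 Whole rat brain membranes; radioligand [125I][Leu31,Pro34]PYY, with 1 μM BIBP3226 present to block NPY-1 receptors.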

Consider `CC(C)(C)OCCOc1ccc(-c2nc(-c3cccc(C#N)c3)c[nH]2)cn1`, for which the Cmax in series [1] was determined as 0.213 µM; in series [2] it was 8.55 µM; in series [3], 4.42 µM. The half-life in series [4] is 96 min; in series [5], 66 min; in series [6] it was 66 min. The Tmax in series [7], in series [8] and in [9] was 30 min throughout. For the same compound, the IC50 in the series on HMCB cell line was 0.4 nM; in series [10] it was over 1000 nM; in series [11], over 1000 nM. In addition, the Ki was 1.2 nM in series [12] and 1.7 nM in series [13].

The Cmax is the maximum level reached in the sampled fluid or tissue. One may read the half-life as how long it takes for the measured level to halve. Higher therefore signals slow decline. The Tmax is the time from dosing to the highest level. The IC50 is the concentration needed to halve the response being measured. The Ki is a measure of affinity in units of concentration, obtained from inhibition or displacement.

The values above are taken from ChEMBL document CHEMBL1145972, “In vitro and in vivo characterization of 3-[2-[6-(2-tert-butoxyethoxy)pyridin-3-yl]-1H-imidazol-4-yl]benzonitrile hydrochloride salt, a potent and selective NPY5 receptor antagonist” (J Med Chem, 2003).
